# Measured values collected from several papers.
# Compare with care: the assays were run in different laboratories.
# Sample: plasma
Compound,species,route,dose,notes,Tmax [h]
COc1ccc(N(Cc2csc(-c3ccccc3)n2)C(=O)CCCCCC(=O)NO)cc1,female Sprague-Dawley rat,intravenous,5 mg/kg,,0.08
C=CC(=O)N1CCC[C@@H](n2nc(-c3ccc(Oc4ccccc4)cc3)c3c(N)ncnc32)C1,male Wistar rat,oral,40 mg/kg,,2
C[C@H]1Oc2cc(cnc2N)-c2c(nn(C)c2C#N)CN(C)C(=O)c2ccc(F)cc21,male Sprague-Dawley rat,oral,50 mg/kg,single dose,11.4
C=CC(=O)N1CCC([C@@H]2CCNc3c(C(N)=O)c(-c4ccc(Oc5ccccc5)cc4)nn32)CC1,Sprague-Dawley rat,oral,16 mg/kg,,1.5
C[C@@]12C[C@@]3(O)O[C@@H](O1)[C@]1(COC(=O)c4ccccc4)[C@H]3C[C@@]12O[C@@H]1O[C@H](CO)[C@@H](O)[C@H](O)[C@H]1O,male Sprague-Dawley rat,oral,80 mg/kg,,0.506
CCN(CC)Cc1ccc2cc(COC(=O)Nc3ccc(C(=O)NO)cc3)ccc2c1,male Sprague-Dawley rat,oral,10 mg/kg,,~1.72
CN(C)C(=O)c1cc2cnc(Nc3ccc(N4CCNCC4)cn3)nc2n1C1CCCC1,male Sprague-Dawley rat,intraperitoneal,100 mg/kg,,0.5
COc1cc(-c2cc(C(C)=O)n3ccccc23)c(OC)cc1Cn1ccnc1,male Sprague-Dawley rat,oral,5 mg/kg,,0.5
CCCCC(=O)Nc1ccc(-c2ccc3ncn(CCC)c(=O)c3c2)cn1,male rat,oral,10 mg/kg,,0.25
CCOc1c([C@H](C)n2nc(C)c3c(N)ncnc32)cc(Cl)c(F)c1[C@@H]1CNC(=O)C1,male Sprague-Dawley rat,oral,2 mg/kg,single dose,~2.42
C1=C/COCc2cc(ccc2OCCN2CCCC2)Nc2nccc(n2)-c2cccc(c2)COC/1,male Sprague-Dawley rat,oral,36 mg/kg,,8.67
CCCc1nc2c(C)cc(-c3nc4ccccc4n3C)cc2n1Cc1ccc(-c2ccccc2C(=O)O)cc1,male Sprague-Dawley rat,oral,8 mg/kg,single dose,3.5
CONC(=O)c1cccc2c1cc(C)n2-c1nc2c(c(NCc3ccccc3)n1)CCCN2,male Sprague-Dawley rat,oral,10 mg/kg,single dose,0.25
CCCCCCCCCC(=O)N[C@@H](Cc1c[nH]c2ccccc12)C(=O)N[C@H](CC(N)=O)C(=O)N[C@@H](CC(=O)O)C(=O)N[C@@H]1C(=O)NCC(=O)N[C@@H](CCCN)C(=O)N[C@@H](CC(=O)O)C(=O)N[C@H](C)C(=O)N[C@@H](CC(=O)O)C(=O)NCC(=O)N[C@H](CO)C(=O)N[C@@H]([C@H](C)CC(=O)O)C(=O)N[C@@H](CC(=O)c2ccccc2N)C(=O)O[C@@H]1C,male Wistar rat,subcutaneous,125 mg/kg,single dose,5
O=C1CCC(N2Cc3cc(C4CCN(Cc5ccccc5)CC4)ccc3C2=O)C(=O)N1 (centres unmarked),male Sprague-Dawley rat,intravenous,1 mg/kg,,0.14
CC[C@@H]([C@H](C)O)n1ncn(-c2ccc(N3CCN(c4ccc(OC[C@@H]5CO[C@@](Cn6cncn6)(c6ccc(F)cc6F)C5)cc4)CC3)cc2)c1=O,Sprague-Dawley rat,oral,40 mg/kg,,3.05
C[C@H]1[C@@H](O)O[C@@H]2O[C@@]3(C)CC[C@H]4[C@H](C)CC[C@@H]1[C@@]24OO3,male Sprague-Dawley rat,oral,10 mg/kg,,0.75
